Compounds with a hit are over-represented: about 3.5% of the library has one in this group of screens.
RGS4 pot: potentiators or activators of RGS4 | actives 0.92% (n = 310,000) | AID 463111 | HEK293 M3R/inducible RGS4, carbachol calcium flux Fluo4; stronger effect = lower value | B-score at 10 µM;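 active = B-score of the integrated calcium signal more than 4 SD below the library mean, with starting fluorescence not abnormally high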;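 note: negative B-score means reduced calcium response which marks RGS4 activation or potentiation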
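Test system: HEK293 cells with stable M3R and inducible RGS4; also added: carbachol at ECmax as muscarinic agonist stimulus; schedule: dye loading 30 min 37 °C, buffer rest 30 min RT; technique: kinetic calcium fluorescence imaging with Fluo4-AM dye, 2 µM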
MrgX1 antagonist: antagonists of human MrgX1 receptor | Q96LB2 | MRGX1-HEK293 calcium flux, Fluo-4, BAM8-22 antagonism; stronger effect = lower value | B-score at 10 µM | actives 1.3% (n = 310,000) | AID 588676;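 active = calcium-response B-score plate-corrected more than 3 library SD below zero, starting fluorescence within 5 deviations, no agonist response on first addition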;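 note: peak minus trough fluorescence over baseline after final BAM8-22 challenge near maximal dose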
RGS4 block: human RGS4 inhibition; AID 463165; HEK293 M3R/RGS4 inducible, Fluo-4 calcium flux; stronger effect = higher value; triggered by carbachol at its EC20; P49798; B-score at 10 µM; actives 0.45% (n = 310,000);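 active = B-score, a plate-corrected calcium signal, over three deviations above library mean, with baseline fluorescence within five deviations of library mean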;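 note: RGS4 expression induced by doxycycline in cells with stable M3 receptor; B-score is computed from the integrated fluorescence ratio over baseline after carbachol; higher B-score means a larger calcium signal and so more RGS4 inhibition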
Target sequence (P49798 whole entry, looked up): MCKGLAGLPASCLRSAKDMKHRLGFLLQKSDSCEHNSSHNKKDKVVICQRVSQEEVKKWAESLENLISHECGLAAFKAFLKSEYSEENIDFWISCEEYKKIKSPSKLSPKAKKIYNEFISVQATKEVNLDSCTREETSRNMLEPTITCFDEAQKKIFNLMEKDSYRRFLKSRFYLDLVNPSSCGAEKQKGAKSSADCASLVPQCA
MrgX1 ag: human MrgX1 receptor agonism, primary screen | B-score at 10 µM | MrgX1-HEK293 cells, Fluo-4 calcium fluorescence, agonist mode; stronger effect = higher value | actives 0.44% (n = 310,000) | AID 588627 | Q96LB2;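 active = calcium response B-score plate-corrected fluorescence ratio at least 3 library SD, with starting fluorescence B-score inside 5 SD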
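Assay system: MrgX1-expressing HEK293 cells / Amount: fifteen thousand cells per well / Doses: test compound in the initial addition of three / Timing: cells plated overnight, dye loaded 0.5 h 37 °C, 0.5 h room temperature / Technique: kinetic calcium dye fluorescence, Fluo-4 NW / Control set: positive and negative controls per plate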
MrgX1 allo act: allosterically activates human MrgX1 receptor signaling | Q96LB2 | MrgX1-HEK293, Fluo-4 calcium flux, FDSS; stronger effect = higher value | B-score at 10 µM | actives 0.63% (n = 310,000);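 active = plate-corrected calcium response at least 3 library SD above typical, normal starting fluorescence, not activating the receptor alone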;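 note: compound read alongside a low EC10 to EC30 dose of BAM8-22 agonist; peak minus trough fluorescence over baseline measured at the second addition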
Of the large screens only hits and unclear results are named; the others gave an inactive call.

Cc1c(Br)c([N+](=O)[O-])nn1C(C)C(=O)N1CCc2ccccc2C1 (configuration not stated)	RGS4 pot -9.3
CC1CCC(C(C)C)C(OC(=O)Cn2c(-c3ccccc3)[n+](C)c3ccccc32)C1 (configuration not stated)	MrgX1 antagonist -7.51
NC(=O)[C@@H]1CCNc2c(I)cc([N+](=O)[O-])cc2C(=O)N[C@@H](CCC(=O)O)C(=O)N[C@@H](CO)C(=O)N1	MrgX1 antagonist -6.5 (no result: RGS4 pot, RGS4 block)
Cc1cc(NS(=O)(=O)c2ccc(NC(=S)NC(=O)c3cccc(S(=O)(=O)N(C)C)c3)cc2)no1	MrgX1 allo act 14
CCOC(=O)C1CCN(C(=O)c2cnn3c(C)cc(C)nc23)CC1	none
CC(C)c1ccc(C(CC(=O)O)NC(=O)c2cccs2)cc1 (configuration not stated)	none
C#CCN(CC=C)C(=O)c1ccc2nc(C3CCCCC3)oc2c1	none
CCOc1ccc(-c2nnc3n2N=C(c2ccc(OC)cc2)CS3)cc1	none
COC(=O)c1c(NC(=O)COC(=O)C2CCC2)sc(C)c1C	none
C/C(=N\NC(=O)c1cccc([N+](=O)[O-])c1)c1cccs1	MrgX1 allo act 13
O=C(Cc1ccc(Cl)c(Cl)c1)Nc1ccc2[nH]c(=O)[nH]c2c1	none
Cc1ccsc1/C=C1/C(=O)NN(c2ccccc2)C1=O	MrgX1 ag 33
CCNC(=S)Nc1cccc(S(=O)(=O)NC2=NCCC2)c1	none
COc1ccc(CCNc2oc(COc3ccccc3Cl)nc2C#N)cc1OC	RGS4 pot -7.26
CCOc1ccc(C(C(=O)NC2CCCC2)N(Cc2ccccc2)C(=O)c2nsc(Cl)c2Cl)cc1 (configuration not stated)	RGS4 pot -7.2
CCOc1ccc(/C=C2\SC(=S)NC2=O)cc1OC	none
CN(C)CCN(C(=O)c1ccc(S(=O)(=O)N(C)c2ccccc2)cc1)c1nc2cc3c(cc2s1)OCCO3	RGS4 pot -7.8
Cc1ccc(C2C(C#N)=C(N)SC(N)=C2C#N)o1	MrgX1 antagonist -7.3
O=C(Nc1ccccc1Cl)C1CCCN(S(=O)(=O)c2ccc(-n3cnnn3)cc2)C1 (configuration not stated)	none
C=CCn1c(C)cc(C(=O)CSc2nnc(Cc3ccccc3)o2)c1C	none
COc1cc(SC)ccc1C(=O)Nc1nccs1	none
CC(C)c1ccc(-c2csc(NC(=O)c3cccs3)c2C(=O)O)cc1	MrgX1 antagonist -6.75, MrgX1 allo act 19
CN(C)c1ccc(/C=C2\C(=N)N3C(=NC2=O)Sc2cc(S(C)(=O)=O)ccc23)cc1	MrgX1 ag 29
CCS(=O)(=O)C1=NSC2=NC(=O)/C(=C\c3ccc(OC(=O)c4ccco4)c(OC)c3)C(=N)N21	MrgX1 allo act 28
CSc1cccc(NC(=S)N(CCC(C)C)C2CCN(C(C)=O)CC2)c1	none
C/C(N)=C(/C#N)C(=O)COC(=O)c1cc2c(s1)CCCC2	none
COc1cccc(/C=N/NC(=O)C(=O)N2CCCC2)c1O	none
COC(=O)CCC(=O)c1ccn(S(=O)(=O)c2ccccc2)c1	none
COc1ccc(C2NC(=O)NC(O)(C(F)(F)F)C2C(=O)c2ccc(C)cc2)cc1 (configuration not stated)	RGS4 pot -7.6
CNc1ccc(Br)cc(C(=O)/C=C/c2cccc(OC)c2OC)c1=O	MrgX1 antagonist -4.8
CSc1ccc(NC(=O)Nc2ccc(C(=O)NCC(=O)O)cc2)cc1	none
CC(/C=C1\SC(=S)N(c2ccc(C(=O)O)cc2)C1=O)=C\c1ccccc1	RGS4 pot -8.4, MrgX1 antagonist -9.6
COCC(C)NC(=O)CSc1ncnc2sc(-c3ccccc3)cc12 (configuration not stated)	none
Cc1cc(C(=O)NNC(=O)c2cccs2)nn1C(C)(C)C	MrgX1 antagonist -7.2
Clc1ccc(CSc2snnc2-c2ccccc2)cc1	RGS4 pot -7.2
CN1CCCN(C(=O)c2cc(-c3ccc(Cl)c(Cl)c3Cl)nc3ccccc23)CC1	MrgX1 ag 41
CCCCC(CC)CN=C(N)NC(N)=NCCCCCCN=C(N)NC(N)=NCC(CC)CCCC (configuration not stated)	MrgX1 ag 170 (no result: RGS4 pot, RGS4 block)
